# Test results from ChEMBL document CHEMBL4765324, “Synthesis and biological evaluation of novel quinoline-piperidine scaffolds as antiplasmodium agents” (Eur J Med Chem, 2020).
# Tests used:
# Plasmodium falciparum = experiment: Resistance index, ratio of IC50 for antiplasmodial activity against chloroquine-resistant Plasmodium falciparum K1 to IC50 for antiplasmodial activity against chloroquine-sensitive Plasmodium falciparum NF54; assay type: functional
# Procedure, shortened: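 Asexual blood-stage P. falciparum K1 and NF54 kept in continuous culture (modified Trager–Jensen). Growth read by parasite lactate dehydrogenase assay (modified Makler). Ten 2-fold dilutions in complete medium, from 10 μg/ml to 20 ng/ml (or 1 μg/ml to 2 ng/ml). Chloroquine as reference. Triplicate on one occasion. IC50s from non-linear dose-response fit. RI = IC50 K1/IC50 NF54.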
# [1] = Selectivity index, ratio of IC50 for CHO cells to IC50 for antiplasmodial activity against chloroquine-sensitive Plasmodium falciparum NF54; assay type: toxicity; conditions: hamster, CHO cells (cytotoxicity) versus Plasmodium falciparum NF54; read-out: Ratio IC50
# Procedure, shortened: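 CHO cytotoxicity measured by MTT colorimetric assay, using the antiplasmodial stock solutions. Six 10-fold dilutions in complete medium, 100 to 0.001 μg/ml, with emetine as reference. Triplicate on one occasion. IC50 from non-linear dose-response fit. NF54 IC50 came from the parasite lactate dehydrogenase assay. SI = IC50 CHO/IC50 NF54.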
smiles,measurement,setting,value
C=CCN1CCC(CNc2ccnc3ccccc23)C(C)(C)C1 (stereo not given),Ratio IC50,Plasmodium falciparum,0.3
C=CCN1CCC(CNc2ccnc3cc(Cl)ccc23)C(C)(C)C1 (stereo not given),Ratio IC50,Plasmodium falciparum,1.7
c1ccc(C23CCN(C2)C(CNc2ccnc4ccccc24)C3)cc1 (mixture of isomers),Ratio IC50,Plasmodium falciparum,1.5
Clc1ccc2c(NCC3CC4(c5ccccc5)CCN3C4)ccnc2c1 (mixture of isomers),Ratio IC50,Plasmodium falciparum,1.6
Oc1cccc2ccc(CNCC3CC4(c5ccccc5)CCN3C4)nc12 (mixture of isomers),Ratio IC50,Plasmodium falciparum,6.4
C=CCN1C[C@@H](OCc2ccccc2)[C@@H](CNCc2ccc3ccccc3n2)C(C)(C)C1 (relative stereo),Ratio IC50,Plasmodium falciparum,1.8
C=CCN1C[C@@H](OCc2ccccc2)[C@@H](CNc2ccnc3cc(Cl)ccc23)C(C)(C)C1 (relative stereo),selectivity ratio,[1],10100
same,Ratio IC50,Plasmodium falciparum,2.2
C=CCN1C[C@@H](OCc2ccccc2)[C@@H](CNCc2ccnc3ccccc23)C(C)(C)C1 (relative stereo),Ratio IC50,Plasmodium falciparum,1.5
C=CCN1C[C@@H](OCc2ccccc2)[C@@H](CNCc2cc3ccccc3nc2Cl)C(C)(C)C1 (relative stereo),Ratio IC50,Plasmodium falciparum,1.5
